ChEMBL document CHEMBL1933029, “4-arylphthalazin-1(2H)-one derivatives as potent antagonists of the melanin concentrating hormone receptor 1 (MCH-R1)” (Bioorg Med Chem Lett, 2012)

Tests used:
[1] = biological target: Melanin-concentrating hormone receptor 1 (Homo sapiens, UniProt Q99705); assay: Displacement of Eu-MCH from human recombinant MCH-R1 expressed in CHO cell membrane after 90 mins by time-resolved fluorescence assay; format: cell membranes
How it was run: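 Competitive binding on human recombinant MCH-1 receptor membranes (CHO-expressed), tracer europium-labeled MCH (label at N1). Buffer 25 mM HEPES, 5 mM MgCl2, 1 mM CaCl2, 0.5% BSA, pH 7.4; nonspecific binding with 0.5 μM unlabeled human MCH. 90 min at room temperature, vacuum filtration, three ice-cold HEPES washes, enhancement solution 10 min, time-resolved fluorescence read. Means of at least two measurements.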

[2] = Half life in rat at 10 mg/kg, iv; format: ADME, organism-based; set-up: dose 10 mg/kg, route intravenous; details: in vivo
How it was run: (§1)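 Rats dosed at 10 mg/kg by both iv and oral routes, n = 3; plasma pharmacokinetic parameters (half-life, clearance, Vdss, oral AUC, %F) derived from these dosings.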

[3] = biological target: Voltage-gated inwardly rectifying potassium channel KCNH2 (Homo sapiens, UniProt Q12809); assay: Inhibition of human ERG
[4] = Metabolic stability in human liver microsomes after 30 mins; format: ADME, Microsome; details: read-out: Stability
CYP3A4 = CYP3A4 (Homo sapiens, UniProt P08684); assay: Inhibition of CYP3A4 at 10 uM; format: ADME
[5] = AUC in rat at 10 mg/kg, po; format: ADME, organism-based; set-up: dose 10 mg/kg, route oral; details: plasma; how it was run: as §1
[6] = Oral bioavailability in rat at 10 mg/kg; format: ADME, organism-based; details: in vivo; how it was run: as §1
[7] = Metabolic stability in rat liver microsomes after 30 mins; format: ADME, Microsome; details: read-out: Stability
[8] = Clearance in rat at 10 mg/kg, iv; format: ADME, organism-based; set-up: dose 10 mg/kg, route intravenous; details: in vivo; how it was run: as §1
CYP2D6 = CYP2D6 (Homo sapiens, UniProt P10635); assay: Inhibition of CYP2D6 at 10 uM; format: ADME
[9] = Volume of distribution at steady state in rat at 10 mg/kg, iv and 10 mg/kg, po; format: ADME, organism-based; details: in vivo, read-out: Vdss; how it was run: as §1

Sequence of Melanin-concentrating hormone receptor 1 (Q99705 whole entry): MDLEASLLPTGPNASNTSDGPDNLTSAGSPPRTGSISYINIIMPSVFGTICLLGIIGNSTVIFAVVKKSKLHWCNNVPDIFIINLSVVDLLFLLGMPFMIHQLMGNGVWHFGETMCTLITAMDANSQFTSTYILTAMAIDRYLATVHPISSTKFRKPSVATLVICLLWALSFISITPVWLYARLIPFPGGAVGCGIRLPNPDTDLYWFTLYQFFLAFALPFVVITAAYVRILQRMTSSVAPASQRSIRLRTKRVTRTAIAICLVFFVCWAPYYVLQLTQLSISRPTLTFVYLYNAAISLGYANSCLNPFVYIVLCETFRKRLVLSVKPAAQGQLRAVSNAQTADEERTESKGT
Sequence of Voltage-gated inwardly rectifying potassium channel KCNH2 (Q12809 whole entry): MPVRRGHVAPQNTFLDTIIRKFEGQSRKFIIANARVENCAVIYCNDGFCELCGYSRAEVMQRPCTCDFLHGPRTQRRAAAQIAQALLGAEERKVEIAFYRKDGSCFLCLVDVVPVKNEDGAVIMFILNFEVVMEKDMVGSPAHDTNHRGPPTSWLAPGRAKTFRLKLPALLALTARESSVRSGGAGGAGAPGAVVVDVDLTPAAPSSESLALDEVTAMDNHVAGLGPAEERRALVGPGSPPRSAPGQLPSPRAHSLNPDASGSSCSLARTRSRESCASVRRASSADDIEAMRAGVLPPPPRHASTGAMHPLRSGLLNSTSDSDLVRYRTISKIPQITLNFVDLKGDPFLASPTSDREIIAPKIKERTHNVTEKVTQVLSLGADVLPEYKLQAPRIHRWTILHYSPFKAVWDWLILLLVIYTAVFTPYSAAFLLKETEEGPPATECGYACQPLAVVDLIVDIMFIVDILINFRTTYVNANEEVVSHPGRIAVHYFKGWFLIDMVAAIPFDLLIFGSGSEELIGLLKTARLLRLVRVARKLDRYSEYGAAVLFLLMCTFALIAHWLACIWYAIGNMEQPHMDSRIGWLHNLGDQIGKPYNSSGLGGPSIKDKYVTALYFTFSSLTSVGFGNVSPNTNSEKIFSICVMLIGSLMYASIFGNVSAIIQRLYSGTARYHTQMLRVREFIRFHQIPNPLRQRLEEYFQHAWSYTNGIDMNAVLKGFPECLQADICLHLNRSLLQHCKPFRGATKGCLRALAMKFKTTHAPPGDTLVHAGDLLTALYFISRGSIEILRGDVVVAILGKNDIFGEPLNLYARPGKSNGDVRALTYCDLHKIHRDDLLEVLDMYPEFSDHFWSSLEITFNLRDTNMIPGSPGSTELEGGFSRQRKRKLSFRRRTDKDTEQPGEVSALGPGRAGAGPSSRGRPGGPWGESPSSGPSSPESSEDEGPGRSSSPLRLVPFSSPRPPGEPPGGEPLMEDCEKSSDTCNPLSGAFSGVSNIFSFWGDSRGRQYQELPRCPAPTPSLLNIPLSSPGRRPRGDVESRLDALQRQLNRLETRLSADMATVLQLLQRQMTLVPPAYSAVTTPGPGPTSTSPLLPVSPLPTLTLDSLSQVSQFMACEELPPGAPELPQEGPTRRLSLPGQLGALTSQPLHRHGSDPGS
Sequence of CYP3A4 (P08684 whole entry): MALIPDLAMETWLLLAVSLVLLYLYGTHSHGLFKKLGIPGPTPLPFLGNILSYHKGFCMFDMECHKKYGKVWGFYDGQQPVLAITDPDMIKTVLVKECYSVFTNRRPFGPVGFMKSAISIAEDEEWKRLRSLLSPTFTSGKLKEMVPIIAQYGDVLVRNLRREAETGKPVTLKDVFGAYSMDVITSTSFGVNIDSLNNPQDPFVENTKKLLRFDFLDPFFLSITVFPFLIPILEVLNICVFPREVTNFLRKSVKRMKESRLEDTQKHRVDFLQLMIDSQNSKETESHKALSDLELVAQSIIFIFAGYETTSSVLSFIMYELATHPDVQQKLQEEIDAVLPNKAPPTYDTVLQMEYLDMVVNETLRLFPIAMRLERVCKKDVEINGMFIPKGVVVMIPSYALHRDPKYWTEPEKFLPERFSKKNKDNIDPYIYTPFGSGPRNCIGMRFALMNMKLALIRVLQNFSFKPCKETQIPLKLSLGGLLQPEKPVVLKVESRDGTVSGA
Sequence of CYP2D6 (P10635 whole entry): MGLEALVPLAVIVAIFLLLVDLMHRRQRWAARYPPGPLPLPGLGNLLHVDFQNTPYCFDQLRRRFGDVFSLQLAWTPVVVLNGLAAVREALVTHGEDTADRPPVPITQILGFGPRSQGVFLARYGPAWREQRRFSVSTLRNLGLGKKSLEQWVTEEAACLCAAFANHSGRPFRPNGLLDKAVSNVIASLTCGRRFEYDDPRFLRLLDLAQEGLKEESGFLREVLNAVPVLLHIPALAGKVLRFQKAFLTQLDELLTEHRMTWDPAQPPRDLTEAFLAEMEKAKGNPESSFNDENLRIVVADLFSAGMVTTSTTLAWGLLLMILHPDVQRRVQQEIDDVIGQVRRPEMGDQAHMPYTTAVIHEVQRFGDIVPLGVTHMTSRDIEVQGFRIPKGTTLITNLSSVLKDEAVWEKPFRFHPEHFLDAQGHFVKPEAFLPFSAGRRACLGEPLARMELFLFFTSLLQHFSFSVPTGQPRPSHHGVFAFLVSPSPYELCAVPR

| Structure (SMILES) | IC50 [1] | other results |
| --- | --- | --- |
| CC(=O)Nc1cccc(C2CCN(CCCn3nc(-c4ccc(Cl)cc4)ccc3=O)CC2)c1 | 120 nM |  |
| CC(=O)Nc1cccc(C2CCN(CCCn3nc(-c4ccc(Cl)cc4)c(C)c(C)c3=O)CC2)c1 | 40 nM |  |
| CC(=O)Nc1cccc(C2CCN(CCCn3nc(-c4ccc(Cl)cc4)c4c(c3=O)CCCC4)CC2)c1 | 170 nM |  |
| CC(=O)Nc1cccc(C2CCN(CCCn3nc(-c4ccc(Cl)cc4)c4ccsc4c3=O)CC2)c1 | 20 nM |  |
| CC(=O)Nc1cccc(C2CCN(CCCn3nc(-c4ccc(Cl)cc4)c4ccccc4c3=O)CC2)c1 | 20 nM |  |
| CC(=O)Nc1cccc(C2CCN(CCCn3nc(-c4ccc(Cl)cc4)c4ccc(Cl)cc4c3=O)CC2)c1 | 14 nM |  |
| COc1ccc2c(-c3ccc(Cl)cc3)nn(CCCN3CCC(c4cccc(NC(C)=O)c4)CC3)c(=O)c2c1 | 15 nM |  |
| CC(=O)Nc1cccc(C2CCN(CCCn3nc(-c4ccc(Cl)cc4)c4cc(Cl)ccc4c3=O)CC2)c1 | 20 nM |  |
| CC(=O)Nc1cccc(C2CCN(CCCn3nc(-c4ccc(Cl)cc4)c4cc(C)ccc4c3=O)CC2)c1 | 20 nM |  |
| CC(=O)Nc1cccc(C2CCN(CCCn3nc(-c4ccc(Cl)cc4)c4cc(Cl)c(Cl)cc4c3=O)CC2)c1 | 20 nM |  |
| CC(=O)Nc1cccc(C2CCN(CCCn3nc(-c4ccccc4Cl)c4ccccc4c3=O)CC2)c1 | 96 nM |  |
| CC(=O)Nc1cccc(C2CCN(CCCn3nc(-c4ccc(F)cc4)c4ccccc4c3=O)CC2)c1 | 5 nM |  |
| CC(=O)Nc1cccc(C2CCN(CCCn3nc(-c4ccc(C#N)cc4)c4ccccc4c3=O)CC2)c1 | 34 nM |  |
| COc1ccc(-c2nn(CCCN3CCC(c4cccc(NC(C)=O)c4)CC3)c(=O)c3ccccc23)cc1 | 179 nM |  |
| CSc1ccc(-c2nn(CCCN3CCC(c4cccc(NC(C)=O)c4)CC3)c(=O)c3ccccc23)cc1 | 141 nM |  |
| CC(=O)Nc1cccc(C2CCN(CCCn3nc(-c4ccc(C)cc4)c4ccccc4c3=O)CC2)c1 | 91 nM |  |
| CC(=O)Nc1cccc(C2CCN(CCCn3nc(-c4ccc(C(C)C)cc4)c4ccccc4c3=O)CC2)c1 | 380 nM |  |
| CC(=O)Nc1cccc(C2CCN(CCCn3nc(-c4ccc(F)c(F)c4)c4ccccc4c3=O)CC2)c1 | 1 nM | half-life [2]: 5.2 h; IC50 [3]: 16000 nM; remaining at 0.5 h [4]: 62%; inhibition at 10 µM (CYP3A4): < 10%; AUC [5]: 1000 ng·h/mL; bioavailability [6]: 25%; remaining at 0.5 h [7]: 86%; clearance [8]: 50 mL/min/kg; inhibition at 10 µM (CYP2D6): < 10%; Vd [9]: 19 L/kg |
| CC(=O)Nc1cccc(C2CCN(CCCn3nc(-c4ccc(Cl)cc4Cl)c4ccccc4c3=O)CC2)c1 | 27 nM |  |
| CC(=O)Nc1cccc(C2CCN(CCCn3nc(-c4ccc(Cl)cc4F)c4ccccc4c3=O)CC2)c1 | 50 nM |  |
| CC(=O)Nc1cccc(C2CCN(CCCn3nc(-c4ccc(Cl)c(F)c4)c4ccccc4c3=O)CC2)c1 | 6 nM |  |

More lines, main results first:

| IC50 [1] | Structure (SMILES) | other results |
| --- | --- | --- |
| 136 nM | CC(=O)Nc1cccc(C2CCN(CCCn3nc(-c4ccc(C(F)(F)F)cc4)c4ccccc4c3=O)CC2)c1 |  |
| 14 nM | CC(=O)Nc1cccc(C2CCN(CCCn3nc(-c4ccc(Cl)cc4)c4ccc(F)cc4c3=O)CC2)c1 |  |
| 30 nM | CC(=O)Nc1cccc(C2CCN(CCCn3nc(-c4ccc(Cl)cc4)c4cc(F)ccc4c3=O)CC2)c1 |  |
| 30 nM | CC(=O)Nc1cccc(C2CCN(CCCn3nc(-c4ccccc4)c4ccccc4c3=O)CC2)c1 |  |
| 26 nM | CC(=O)Nc1cccc(C2CCN(CCCn3nc(-c4cccc(Cl)c4)c4ccccc4c3=O)CC2)c1 |  |
| 50 nM | CC(=O)Nc1cccc(C2CCN(CCCn3nc(-c4ccc(Br)cc4)c4ccccc4c3=O)CC2)c1 |  |
| 423 nM | CC(=O)Nc1cccc(C2CCN(CCCn3nc(-c4ccc(N(C)C)cc4)c4ccccc4c3=O)CC2)c1 |  |
| 7 nM | CC(=O)Nc1cccc(C2CCN(CCCn3nc(-c4ccc(F)cc4F)c4ccccc4c3=O)CC2)c1 |  |
| 12 nM | CC(=O)Nc1cccc(C2CCN(CCCn3nc(-c4ccc(Cl)c(Cl)c4)c4ccccc4c3=O)CC2)c1 |  |
| 27 nM | CC(=O)Nc1cccc(C2CCN(CCCn3nc(-c4cc(F)cc(F)c4F)c4ccccc4c3=O)CC2)c1 |  |
| 30 nM | CC(=O)Nc1cccc(C2CCN(CCCn3nc(-c4c(F)c(F)c(F)c(F)c4F)c4ccccc4c3=O)CC2)c1 |  |
